Activity calls are given as the source filed them.
How the values were obtained:
[1] = organism: Cavia porcellus; assay: Inhibition of ouabain-insensitive Mg(2+)-ATPase-mediated phosphohydrolase activity in guinea pig myocardium at 5 X 10^-5 M after 30 mins relative to control; type: tissue-based
Procedure, shortened: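 Guinea pig myocardial crude membranes (5-10 units; µmol Pi/mg protein/h), assayed without Na+ and K+ (ouabain-insensitive activity), with and without drug, 37 °C for 30 min. Substrate use under 15% in drug-free controls. Drug tested 10⁻⁸–10⁻⁴ M in duplicate; values taken from dose-response curves.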

[2] = system: Left cardiac atrium; assay: Negative inotropic activity in guinea pig left atrium assessed as isometric force of contraction at 10^-8 to 10^-4 M relative to control; type: functional, tissue-based; conditions: Cavia porcellus
Procedure, shortened: (§1)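 Guinea pig left auricle in Krebs-Henseleit, 32 °C, gassed O2/5% CO2, resting tension about 1 g. Paced with 10-ms rectangular pulses at 100/min, voltage 20% above threshold. Cumulative dose-response curves up to 10⁻⁴ M. Isometric contraction changes computed against control atria.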

[3] = system: Left cardiac atrium; assay: Inotropic activity in guinea pig left atrium assessed as change in isometric force of contraction at 5 X 10^-5 M relative to control; type: functional, Cavia porcellus; procedure, shortened: as §1
[4] = organism: Cavia porcellus; assay: Inhibition of Na(+)/K(+) ATPase-mediated phosphohydrolase activity in guinea pig myocardium at 5 X 10^-5 M after 30 mins relative to control; type: tissue-based
Procedure, shortened: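 Crude membranes from guinea pig myocardium (5-10 units activity; unit = µmol Pi liberated/mg protein/h) incubated 37 °C, 30 min. Substrate consumption under 15% without drug. Dose-response curves over 10⁻⁸–10⁻⁴ M, duplicate determinations; values read from curves.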

[5] = organism: Cavia porcellus; assay: Inhibition of Na(+)/K(+) ATPase-mediated phosphohydrolase activity in guinea pig myocardium at 2 X 10^-6 M after 30 mins relative to control; type: tissue-based
Procedure, shortened: (§2)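 Crude guinea pig myocardial membrane preparation (5-10 units each enzyme; µmol Pi/mg protein/h), incubated 37 °C for 30 min. Substrate consumption stayed below 15%. Dose-response curves spanned 10⁻⁸–10⁻⁴ M in duplicate, and values were read from the curves.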

[6] = system: Left cardiac atrium; assay: Inotropic activity in guinea pig left atrium assessed as change in isometric force of contraction at 2 X 10^-6 M relative to control; type: functional, Cavia porcellus
Procedure, shortened: (§3)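 Guinea pig left auricle in Krebs-Henseleit at 32 °C, gassed with O₂/5% CO₂ under about 1 g resting tension. Pacing used 10-ms rectangular pulses at 100/min and 20% above threshold voltage. Change in isometric contraction was referenced to control atria. Cumulative dose-response curves ran up to 10⁻⁴ M.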

[7] = organism: Cavia porcellus; assay: Inhibition of ouabain-insensitive Mg(2+)-ATPase-mediated phosphohydrolase activity in guinea pig myocardium at 2 X 10^-6 M after 30 mins relative to control; type: tissue-based
Procedure, shortened: (§4)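 Guinea pig myocardial crude membranes were incubated 30 min at 37 °C without Na⁺ and K⁺. Ouabain-insensitive Mg²⁺-ATPase activity was measured as inorganic phosphate released (µmol/mg protein/h), with and without drug. Substrate use stayed under 15%. Dose-response curves covered 10⁻⁸–10⁻⁴ M, run in duplicate, and values were taken from the curves.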

[8] = system: Left cardiac atrium; assay: Toxicity in guinea pig left atrium assessed as tissue arrest at 5 X 10^-5 M relative to control; type: tissue-based, Cavia porcellus; conditions: 50 µM
Procedure, shortened: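 Electrically paced guinea pig left auricle (Krebs-Henseleit, 32 °C, O₂/5% CO₂, about 1 g resting tension, 10-ms pulses at 100/min, 20% above threshold) given cumulative drug doses up to 10⁻⁴ M. Toxicity was scored as tissue arrest, which follows the inflection of the dose-response curve.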

[9] = organism: Cavia porcellus; assay: Inhibition of Na(+)/K(+) ATPase-mediated phosphohydrolase activity in guinea pig myocardium at 1 X 10^-5 M after 30 mins relative to control; type: tissue-based; procedure, shortened: as §2
[10] = system: Left cardiac atrium; assay: Inotropic activity in guinea pig left atrium assessed as change in isometric force of contraction at 1 X 10^-5 M relative to control; type: functional, Cavia porcellus; procedure, shortened: as §3
[11] = organism: Cavia porcellus; assay: Inhibition of ouabain-insensitive Mg(2+)-ATPase-mediated phosphohydrolase activity in guinea pig myocardium at 1 X 10^-5 M after 30 mins relative to control; type: tissue-based; procedure, shortened: as §4

Row | Imax [1] | inhibition [4] | inhibition [1] | Structure (SMILES) | Activity [2] | Activity [3] | further results
1 | 43% | 40% | – | C[C@]12CC[C@H](O)C[C@@H]1CC[C@@H]1[C@@H]2CC[C@]2(C)[C@@H](/C=N\NC(=N)N)CC[C@@H]12 | Active | -50% | –
2 | – | – | – | C[C@]12CC[C@H](O)C[C@H]1CC[C@@H]1[C@@H]2CC[C@]2(C)[C@@H](C3=CC(=O)OC3)CC[C@]12O [DIGITOXIGENIN] | – | – | inhibition [5]: 60%; Activity [6]: 130%; inhibition [7]: 0%
3 | – | 55% | 55% | C[C@]12CC[C@H](O)C[C@H]1CC[C@@H]1[C@@H]2CC[C@]2(C)[C@@H](/C=N\NC(=N)N)CC[C@@H]12 | Active | -45% | –
4 | – | 37% | 45% | C[C@]12CC[C@@H](O)C[C@H]1CC[C@@H]1[C@@H]2CC[C@]2(C)[C@@H](/C=N\NC(=N)N)CC[C@@H]12 | Active | -10% | –
5 | 30% | 54% | – | C[C@]12CC[C@H]3[C@@H](CCC4=C[C@@H](O)CC[C@@]43C)[C@@H]1CC[C@@H]2/C=N\NC(=N)N | Active | -18% | –

Row | Structure (SMILES) | Imax [1] | inhibition [4] | inhibition [1] | Activity [2] | Activity [3] | further results
6 | C[C@]12CC[C@H](O)C[C@H]1CC[C@@H]1[C@@H]2CC[C@]2(C)[C@@H](/C=N\NC(=N)N)CC[C@]12O | – | 53% | 0% | – | – | Activity [8]: Toxic; inhibition [9]: 20%; Activity [10]: 120%; inhibition [11]: 0%

— ChEMBL document CHEMBL3244046, “Cardenolide analogues. 7. Synthesis and biological activity of some new steroidal guanylhydrazones” (J Med Chem, 1978)
